Converted amounts (≈) assume the structure as drawn.
Assays:
[1] = molecular target: Receptor-type tyrosine-protein kinase FLT3 (Homo sapiens) (UniProt P36888); experiment: Inhibition of Flt3 (unknown origin) at 1 uM
In short: (§1)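 Single-point panel run by an outside contract lab: inhibition of each of 40 selected kinases measured at 1 µM test compound; percent inhibition reported.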

[2] = molecular target: Glycogen synthase kinase-3 beta (Homo sapiens) (UniProt P49841); experiment: Inhibition of GSK3beta (unknown origin) at 1 uM; in short: as §1
[3] = species on record: Homo sapiens; experiment: Inhibition of MAPK (unknown origin) at 1 uM; in short: as §1
[4] = molecular target: Proto-oncogene tyrosine-protein kinase receptor Ret (Homo sapiens) (UniProt P07949); experiment: Inhibition of Ret (unknown origin) at 1 uM; in short: as §1
[5] = molecular target: Macrophage colony-stimulating factor 1 receptor (Homo sapiens) (UniProt P07333); experiment: Inhibition of CSF1R (unknown origin) at 1 uM; in short: as §1
[6] = molecular target: RAC-alpha serine/threonine-protein kinase (Homo sapiens) (UniProt P31749); experiment: Inhibition of Akt1 (unknown origin) at 1 uM; in short: as §1
[7] = system: Liver microsomes; experiment: Metabolic stability in human liver microsomes; type: ADME, Microsome
[8] = Kinetic solubility of the compound in isotonic buffer at pH 7.4; type: physicochemical; conditions: read-out: Kinetic_solubility
[9] = molecular target: RAF proto-oncogene serine/threonine-protein kinase (Homo sapiens) (UniProt P04049); experiment: Inhibition of Raf1 (unknown origin) at 1 uM; in short: as §1
[10] = system: Liver microsomes; experiment: Metabolic stability in rat liver microsomes after 30 mins; type: ADME, Microsome; conditions: 0.5 h
In short: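 Compound incubated with NADPH-supplemented rat liver microsomes at 37 °C for 30 min; parent consumption and sulfoxide/sulfone metabolite formation monitored.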

[11] = molecular target: Dual specificity protein kinase TTK (Homo sapiens) (UniProt P33981); experiment: Inhibition of Ttk (unknown origin) at 1 uM; in short: as §1
[12] = molecular target: Serine/threonine-protein kinase PLK1 (Homo sapiens) (UniProt P53350); experiment: Inhibition of PLK1 (unknown origin) at 1 uM; in short: as §1
[13] = molecular target: Serine/threonine-protein kinase Chk1 (Homo sapiens) (UniProt O14757); experiment: Inhibition of Chek1 (unknown origin) at 1 uM; in short: as §1
[14] = molecular target: Aurora kinase A (Homo sapiens) (UniProt O14965); experiment: Inhibition of Aurora A (unknown origin) at 1 uM; in short: as §1
[15] = molecular target: Receptor tyrosine-protein kinase erbB-4 (Homo sapiens) (UniProt Q15303); experiment: Inhibition of ErbB4 (unknown origin) at 1 uM; in short: as §1
[16] = species on record: Homo sapiens; experiment: Selectivity ratio of IC50 for wild type LRRK2 (unknown origin) to IC50 for LRRK2 G2019S mutant (unknown origin)
In short: (§2)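 HTRF assay with GST-LRRK2 (G2019S or wild type) measuring inhibition of LRRKtide phosphorylation. Biotinylated LRRKtide substrate; detection with Eu(K)-labelled anti-phospho-Moesin antibody plus streptavidin-XL665, read at 620 and 665 nm. Ratio taken as wild-type IC50 over G2019S IC50.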

[17] = molecular target: Leucine-rich repeat serine/threonine-protein kinase 2 (Homo sapiens, UniProt Q5S007); experiment: Inhibition of wild type LRRK2 (unknown origin) by TR-FRET assay; in short: as §2
[18] = molecular target: Cyclin-dependent kinase 5/CDK5 activator 1 (Homo sapiens) (UniProt Q00535+Q15078); experiment: Inhibition of CDK5/p25 (unknown origin) at 1 uM; type: protein-complex assay; in short: as §1
[19] = molecular target: Platelet-derived growth factor receptor alpha (Homo sapiens) (UniProt P16234); experiment: Inhibition of PDGFRalpha (unknown origin) at 1 uM; in short: as §1
[20] = molecular target: Phosphatidylinositol 4,5-bisphosphate 3-kinase catalytic subunit alpha isoform (Homo sapiens) (UniProt P42336); experiment: Inhibition of PIK3CA (unknown origin) at 1 uM; in short: as §1
[21] = molecular target: Tyrosine-protein kinase SYK (Homo sapiens) (UniProt P43405); experiment: Inhibition of Syk (unknown origin) at 1 uM; in short: as §1
[22] = molecular target: Leucine-rich repeat serine/threonine-protein kinase 2 (Homo sapiens, UniProt Q5S007, G2019S); experiment: Inhibition of LRRK2 G2019S mutant (unknown origin) by TR-FRET assay; in short: as §2
[23] = molecular target: Cyclin-dependent kinase 1/cyclin B1 (Homo sapiens) (UniProt P06493+P14635); experiment: Inhibition of CDK1/Cyclin B (unknown origin) at 1 uM; type: protein-complex assay; in short: as §1
[24] = molecular target: Tyrosine-protein kinase JAK1 (Homo sapiens) (UniProt P23458); experiment: Inhibition of Jak1 (unknown origin) at 1 uM; in short: as §1
[25] = molecular target: Tyrosine-protein kinase ABL1 (Homo sapiens) (UniProt P00519); experiment: Inhibition of Abl1 (unknown origin) at 1 uM; in short: as §1
[26] = Permeability of the compound; type: ADME; conditions: not told; read-out: permeability
[27] = system: P-gp; experiment: Efflux ratio in P-gp (unknown origin) mediated drug transport; type: ADME; conditions: human, not told

Leucine-rich repeat serine/threonine-protein kinase 2 (Homo sapiens, UniProt Q5S007), sequence (Q5S007 whole entry): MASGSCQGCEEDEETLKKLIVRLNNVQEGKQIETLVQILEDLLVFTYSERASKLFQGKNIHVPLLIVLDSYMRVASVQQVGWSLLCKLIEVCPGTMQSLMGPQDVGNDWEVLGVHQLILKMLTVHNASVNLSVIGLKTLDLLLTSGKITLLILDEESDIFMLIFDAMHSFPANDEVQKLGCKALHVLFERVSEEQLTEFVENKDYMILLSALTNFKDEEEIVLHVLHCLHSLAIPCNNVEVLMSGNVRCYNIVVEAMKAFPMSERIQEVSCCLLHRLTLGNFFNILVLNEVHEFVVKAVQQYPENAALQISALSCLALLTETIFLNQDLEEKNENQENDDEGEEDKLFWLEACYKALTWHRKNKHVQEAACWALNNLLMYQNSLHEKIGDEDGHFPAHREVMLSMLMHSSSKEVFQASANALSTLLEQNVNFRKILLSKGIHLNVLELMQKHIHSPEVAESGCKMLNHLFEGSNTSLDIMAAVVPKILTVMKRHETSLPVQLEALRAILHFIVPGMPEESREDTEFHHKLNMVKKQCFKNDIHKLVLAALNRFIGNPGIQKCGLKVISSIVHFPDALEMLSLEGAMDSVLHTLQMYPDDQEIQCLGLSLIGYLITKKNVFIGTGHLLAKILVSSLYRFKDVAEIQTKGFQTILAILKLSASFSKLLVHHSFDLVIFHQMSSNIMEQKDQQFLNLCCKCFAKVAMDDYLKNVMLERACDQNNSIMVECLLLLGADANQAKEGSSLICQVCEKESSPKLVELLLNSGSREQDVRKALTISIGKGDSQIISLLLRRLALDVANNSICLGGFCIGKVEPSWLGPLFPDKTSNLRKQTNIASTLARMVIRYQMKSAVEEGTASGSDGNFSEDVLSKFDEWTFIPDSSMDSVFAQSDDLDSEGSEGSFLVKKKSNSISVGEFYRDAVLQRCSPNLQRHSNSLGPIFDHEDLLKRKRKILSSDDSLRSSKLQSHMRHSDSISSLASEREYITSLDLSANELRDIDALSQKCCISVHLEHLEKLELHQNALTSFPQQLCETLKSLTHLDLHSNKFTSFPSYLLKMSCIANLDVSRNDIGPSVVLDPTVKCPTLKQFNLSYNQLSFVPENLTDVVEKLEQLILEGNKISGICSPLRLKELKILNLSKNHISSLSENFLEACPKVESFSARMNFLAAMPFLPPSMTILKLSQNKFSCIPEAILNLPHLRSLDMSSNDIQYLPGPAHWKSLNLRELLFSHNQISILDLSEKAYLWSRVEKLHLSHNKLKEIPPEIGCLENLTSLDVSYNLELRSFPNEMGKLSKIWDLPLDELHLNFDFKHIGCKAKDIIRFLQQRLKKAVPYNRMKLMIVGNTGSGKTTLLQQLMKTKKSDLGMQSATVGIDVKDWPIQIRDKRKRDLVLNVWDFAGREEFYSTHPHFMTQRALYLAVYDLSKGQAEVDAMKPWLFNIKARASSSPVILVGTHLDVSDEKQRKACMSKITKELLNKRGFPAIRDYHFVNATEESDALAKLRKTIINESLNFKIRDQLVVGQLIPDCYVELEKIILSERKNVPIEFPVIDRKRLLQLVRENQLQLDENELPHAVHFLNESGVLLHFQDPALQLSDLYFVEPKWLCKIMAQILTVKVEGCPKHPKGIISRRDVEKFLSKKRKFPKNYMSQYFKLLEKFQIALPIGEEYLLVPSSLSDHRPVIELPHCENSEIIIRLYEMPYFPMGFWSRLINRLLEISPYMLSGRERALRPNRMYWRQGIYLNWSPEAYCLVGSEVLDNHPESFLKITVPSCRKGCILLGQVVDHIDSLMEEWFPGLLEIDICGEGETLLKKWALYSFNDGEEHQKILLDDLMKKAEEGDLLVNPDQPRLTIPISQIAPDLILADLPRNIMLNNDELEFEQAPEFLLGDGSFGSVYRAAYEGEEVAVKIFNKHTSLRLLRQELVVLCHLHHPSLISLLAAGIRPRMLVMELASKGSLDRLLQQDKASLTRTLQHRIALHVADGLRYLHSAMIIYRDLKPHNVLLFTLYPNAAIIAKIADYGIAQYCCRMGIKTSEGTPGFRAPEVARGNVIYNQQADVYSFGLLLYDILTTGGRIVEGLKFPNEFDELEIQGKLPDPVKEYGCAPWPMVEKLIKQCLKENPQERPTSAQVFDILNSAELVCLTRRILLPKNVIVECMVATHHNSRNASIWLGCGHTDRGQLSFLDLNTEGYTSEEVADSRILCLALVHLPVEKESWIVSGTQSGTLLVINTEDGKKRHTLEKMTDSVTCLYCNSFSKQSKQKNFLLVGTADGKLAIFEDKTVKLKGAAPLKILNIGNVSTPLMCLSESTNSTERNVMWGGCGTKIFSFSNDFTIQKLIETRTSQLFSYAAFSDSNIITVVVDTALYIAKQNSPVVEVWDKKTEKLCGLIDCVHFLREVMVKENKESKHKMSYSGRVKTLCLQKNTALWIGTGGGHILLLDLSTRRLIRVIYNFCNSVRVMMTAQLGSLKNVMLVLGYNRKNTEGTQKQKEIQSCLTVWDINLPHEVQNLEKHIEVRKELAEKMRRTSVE
Leucine-rich repeat serine/threonine-protein kinase 2 (Homo sapiens, UniProt Q5S007, G2019S), sequence (Q5S007 whole entry G2019S): as the sequence (Q5S007 whole entry) above, with G2019S counted along it
Tyrosine-protein kinase JAK1 (Homo sapiens), sequence (P23458 whole entry): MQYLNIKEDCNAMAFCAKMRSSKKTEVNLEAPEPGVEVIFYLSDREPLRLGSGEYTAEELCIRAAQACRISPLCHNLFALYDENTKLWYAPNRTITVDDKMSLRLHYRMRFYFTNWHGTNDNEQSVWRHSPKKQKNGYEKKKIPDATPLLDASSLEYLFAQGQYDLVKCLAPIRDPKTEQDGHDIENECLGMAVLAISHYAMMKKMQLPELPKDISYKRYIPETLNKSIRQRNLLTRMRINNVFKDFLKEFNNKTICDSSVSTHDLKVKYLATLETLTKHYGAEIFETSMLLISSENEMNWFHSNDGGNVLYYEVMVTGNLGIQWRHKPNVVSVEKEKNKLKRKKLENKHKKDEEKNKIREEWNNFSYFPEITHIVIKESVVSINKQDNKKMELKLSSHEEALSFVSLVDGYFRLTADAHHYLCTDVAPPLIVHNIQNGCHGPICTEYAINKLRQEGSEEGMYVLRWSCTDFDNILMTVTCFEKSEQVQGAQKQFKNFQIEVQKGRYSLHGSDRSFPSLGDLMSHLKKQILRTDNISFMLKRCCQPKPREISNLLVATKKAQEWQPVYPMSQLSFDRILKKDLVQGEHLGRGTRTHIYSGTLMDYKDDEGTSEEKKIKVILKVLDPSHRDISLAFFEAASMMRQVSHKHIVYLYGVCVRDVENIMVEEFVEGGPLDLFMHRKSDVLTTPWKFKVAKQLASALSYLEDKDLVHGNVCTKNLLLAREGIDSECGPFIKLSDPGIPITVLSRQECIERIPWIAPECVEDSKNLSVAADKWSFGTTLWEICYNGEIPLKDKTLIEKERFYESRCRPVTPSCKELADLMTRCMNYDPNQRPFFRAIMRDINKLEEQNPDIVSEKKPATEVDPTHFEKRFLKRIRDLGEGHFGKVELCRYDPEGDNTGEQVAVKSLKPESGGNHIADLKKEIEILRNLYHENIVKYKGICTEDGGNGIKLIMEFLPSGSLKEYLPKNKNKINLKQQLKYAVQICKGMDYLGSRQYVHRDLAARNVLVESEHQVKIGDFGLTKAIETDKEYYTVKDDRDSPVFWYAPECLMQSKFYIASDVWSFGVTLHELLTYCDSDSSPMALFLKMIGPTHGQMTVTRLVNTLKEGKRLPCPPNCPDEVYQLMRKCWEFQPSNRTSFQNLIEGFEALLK
Cyclin-dependent kinase 5/CDK5 activator 1 (Homo sapiens), sequence (Q00535 whole entry): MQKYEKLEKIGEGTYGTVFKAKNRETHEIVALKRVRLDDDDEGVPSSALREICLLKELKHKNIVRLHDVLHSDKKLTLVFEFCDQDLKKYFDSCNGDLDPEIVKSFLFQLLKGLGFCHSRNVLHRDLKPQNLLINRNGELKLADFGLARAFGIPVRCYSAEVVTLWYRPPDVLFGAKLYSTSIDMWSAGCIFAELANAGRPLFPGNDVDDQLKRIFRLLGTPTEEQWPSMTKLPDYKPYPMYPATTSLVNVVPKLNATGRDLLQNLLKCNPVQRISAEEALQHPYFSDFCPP
Cyclin-dependent kinase 5/CDK5 activator 1 (Homo sapiens), sequence (Q15078 99-307 partner limits assumed): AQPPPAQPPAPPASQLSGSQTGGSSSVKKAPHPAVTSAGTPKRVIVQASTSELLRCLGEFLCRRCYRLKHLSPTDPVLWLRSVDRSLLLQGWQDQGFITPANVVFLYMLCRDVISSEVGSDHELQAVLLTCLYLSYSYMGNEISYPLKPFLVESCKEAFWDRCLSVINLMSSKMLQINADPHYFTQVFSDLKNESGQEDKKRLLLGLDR
RAC-alpha serine/threonine-protein kinase (Homo sapiens), sequence (P31749 whole entry): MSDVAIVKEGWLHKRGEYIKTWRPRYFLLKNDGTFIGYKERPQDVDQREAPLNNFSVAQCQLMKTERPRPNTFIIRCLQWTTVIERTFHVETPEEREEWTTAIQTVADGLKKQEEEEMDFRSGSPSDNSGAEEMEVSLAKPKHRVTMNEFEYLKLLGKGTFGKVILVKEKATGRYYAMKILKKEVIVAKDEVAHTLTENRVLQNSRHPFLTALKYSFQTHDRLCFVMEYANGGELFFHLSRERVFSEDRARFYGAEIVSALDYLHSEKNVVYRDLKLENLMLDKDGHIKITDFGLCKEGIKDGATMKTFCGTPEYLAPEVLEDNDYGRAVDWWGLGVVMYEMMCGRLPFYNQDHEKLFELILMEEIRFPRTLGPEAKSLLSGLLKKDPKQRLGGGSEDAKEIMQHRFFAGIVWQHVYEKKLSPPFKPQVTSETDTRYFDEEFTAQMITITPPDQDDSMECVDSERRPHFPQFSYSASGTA

Structure (SMILES): FC(F)(F)c1cccc(Sc2ccc3nnc(-c4ccccc4)n3n2)c1
- inhibition [1]: < 18%
- inhibition [2]: < 18%
- inhibition [3]: < 18%
- inhibition [4]: < 18%
- inhibition [5]: < 18%
- inhibition [6]: < 18%
- Stability [7]: Stable
- solubility kinetic [8]: 9 µM (≈ 3.35 µg/mL)
- inhibition [9]: < 18%
- Stability [10]: Unstable
- inhibition [11]: < 18%
- inhibition [12]: < 18%
- inhibition [13]: < 18%
- inhibition [14]: < 18%
- inhibition [15]: < 18%
- Ratio IC50 [16]: 4.8
- IC50 [17]: 242 nM
- inhibition [18]: < 18%
- inhibition [19]: < 18%
- inhibition [20]: < 18%
- inhibition [21]: < 18%
- IC50 [22]: 50 nM
- inhibition [23]: < 18%
- inhibition [24]: < 18%
- inhibition [25]: < 18%
- Papp [26]: 2.1 ×10⁻⁶ cm/s

Structure (SMILES): COC(=O)C(C)Sc1ccc2nnc(-c3cccs3)n2n1 (configuration not stated)
- efflux ratio [27]: 0.8
- solubility kinetic [8]: 72 µM (≈ 23.1 µg/mL)
- Ratio IC50 [16]: 2.7
- IC50 [17]: 535 nM
- IC50 [22]: 200 nM
- Papp [26]: 28 ×10⁻⁶ cm/s

Reference: ChEMBL document CHEMBL2346543, “Triazolopyridazine LRRK2 kinase inhibitors” (Bioorg Med Chem Lett, 2013)
